From PubChem BioAssay
ABCB6 inh MLPCN: ABCB6 transporter inhibitors, primary screen, K562-ABCB6 cells, flow cytometry, MLPCN library; AID 602162, 2011; fluorescence ratio to DMSO, % at 10 µM; K562-ABCB6 porphyrin accumulation, 1 h; active compounds read low; ATP-binding cassette sub-family B member 6 (Homo sapiens), Q9NP58; actives 0.19% (n = 360,000);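 active means fluorescence ratio to DMSO below 75%, the collection mean minus 3 SD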;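 further: signal is porphyrin accumulated inside mitochondria; 100% equals median channel fluorescence of DMSO control wells; lower ratio means ABCB6 inhibition with less porphyrin fluorescence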
Target sequence (Q9NP58 whole entry, looked up): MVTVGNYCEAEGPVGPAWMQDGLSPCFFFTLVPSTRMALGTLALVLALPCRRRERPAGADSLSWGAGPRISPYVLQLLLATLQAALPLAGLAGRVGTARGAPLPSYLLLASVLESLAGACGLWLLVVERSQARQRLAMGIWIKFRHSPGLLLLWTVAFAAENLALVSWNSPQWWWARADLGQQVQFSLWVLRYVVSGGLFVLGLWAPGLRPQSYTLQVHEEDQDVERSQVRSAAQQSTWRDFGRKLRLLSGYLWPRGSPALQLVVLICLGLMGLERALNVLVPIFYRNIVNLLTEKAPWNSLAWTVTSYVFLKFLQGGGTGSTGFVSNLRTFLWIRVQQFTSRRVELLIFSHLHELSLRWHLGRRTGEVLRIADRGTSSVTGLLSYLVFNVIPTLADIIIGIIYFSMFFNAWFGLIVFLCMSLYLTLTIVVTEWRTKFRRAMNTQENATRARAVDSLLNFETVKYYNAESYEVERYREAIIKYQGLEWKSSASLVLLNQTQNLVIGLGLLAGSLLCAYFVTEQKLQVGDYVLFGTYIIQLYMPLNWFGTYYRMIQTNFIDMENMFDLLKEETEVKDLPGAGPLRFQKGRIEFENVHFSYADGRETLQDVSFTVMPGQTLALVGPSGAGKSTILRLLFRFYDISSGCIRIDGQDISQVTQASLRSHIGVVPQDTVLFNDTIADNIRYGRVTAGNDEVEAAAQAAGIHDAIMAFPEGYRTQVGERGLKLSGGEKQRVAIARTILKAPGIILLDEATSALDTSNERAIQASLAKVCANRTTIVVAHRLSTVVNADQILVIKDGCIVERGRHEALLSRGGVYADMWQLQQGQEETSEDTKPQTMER
SR-BI DiI-HDL act: activators of SR-BI mediated DiI-HDL uptake, primary screen, ldlA[mSR-BI] CHO cells, DiI fluorescence; 3 h; 100 = double the neutral-control signal; activation, % at 12.5 µM; actives 0.096% (n = 320,000);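 active means mean replicate activation of at least 60% and every replicate at or above 60%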;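 further: 0% = median plate neutral-control signal and 100% = twice that signal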
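System: LDL receptor-deficient CHO ldlA cells overexpressing murine SR-BI | Timing: 3 h uptake period with compound, 37 °C | Medium: HEPES-buffered (25 mM, pH 7.4) F12 plus 0.5% BSA | Dosing: Single-point compound dose | Signal: Bottom-read fluorescence, 550/595 nm | Read-out: Retained DiI signal reflecting DiI-HDL uptake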
FXN GAA850 act: FXN promoter activators, primary screen, cell-based, luciferase luminescence, HEK293 lucGAA850. activation, % at 6 µM. AID 540364, 2011. actives 0.56% (n = 360,000). HEK293 lucGAA850 FXN promoter luciferase reporter, 24 h; percent of 10 µM SAHA response;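 active means activation above the average of all compounds screened plus 3 SD, cutoff fixed separately per campaign, cut at about 7.5% in these data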;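 further: 0% = DMSO wells and 100% = 10 µM SAHA wells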
AHR activator: AHR activators, primary screen, cell-based, luminescence, luciferase reporter, human | Aryl hydrocarbon receptor (Homo sapiens), P35869 | AHR-responsive luciferase reporter cells | activation, % at 5 µM | actives 2.5% (n = 320,000); in the data active means activation above about 47%;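 further: 0% = vehicle wells and 100% = reference agonist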
HIF activator: HIF pathway transcriptional activators, primary screen, cell-based, U2OS HRE-luciferase, luminescence; U2OS HRE-luciferase reporter; normalized: DMSO 0%, desferrioxamine 100%; activation, % at 7.5 µM (by protocol); actives 0.32% (n = 300,000);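 active means mean activation of at least 10% of the iron chelator positive control signal, with at least half of replicates also reaching 10%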
SR-BI DiI inh: inhibitors of SR-BI mediated HDL lipid uptake, primary screen, ldlA[mSR-BI] cells, fluorescence, single point | Scavenger receptor class B member 1 (Mus musculus), Q61009 | ldlA[mSR-BI] CHO cells, DiI-HDL uptake fluorescence, 3 h | inhibition, % at 12.5 µM | actives 0.96% (n = 320,000) | AID 488896, 2010;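 active means mean replicate inhibition of at least 70% and a set share of replicates each scoring 70 or more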;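 further: 0% = median of neutral control wells and 100% = median of positive control wells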
GAA30 counter: GAA30 FXN promoter activators, confirmation, counter-screen for GAA850 frataxin promoter activator project, cell-based, luminescence, HEK293, lucGAA30, triplicate; shares compounds with FXN GAA850 act; HEK293 lucGAA30 FXN promoter luciferase, 24 h; DMSO = 0%, 5 µM ipriflavone = 100%; activation, % at 6 µM; actives 66% (n = 1,900);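 active means mean activation above the mean of solvent-only control wells plus 3 SD, cut at about 22% in these data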;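 further: counterscreen of GAA850 promoter hits where activity marks nonselective or luminescence artifacts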
FXN GAA850 conf: FXN GAA850 promoter activators in reporter cells, confirmation, cell-based, luminescence, HEK293 lucGAA850, triplicate | shares compounds with FXN GAA850 act | HEK293 lucGAA850 FXN promoter luciferase reporter, 24 h; 100% = activation by SAHA | activation, % at 6 µM | actives 86% (n = 1,900) | AID 588351, 2011;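 active means mean activation above a set limit taken from the primary screen, cut at about 8% in these data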;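 further: 0% = DMSO wells and 100% = 10 µM SAHA wells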
* marks the source's active call; other numbers are inactive results; / = no result given. A selection: hits, their analogues and other compounds. The true share with any hit is near 3.9%.

SMILES | ABCB6 inh MLPCN | SR-BI DiI-HDL act | FXN GAA850 act | AHR activator | HIF activator | SR-BI DiI inh | GAA30 counter | FXN GAA850 conf
CCOC(=O)C1=C(CSc2nc(-c3ccccc3)ccc2C#N)OC(N)=C(C#N)C1c1ccc(OC)cc1 (centres undefined) | 430.0 | -34.9 | 8.9* | 24.4 | 4.1 | 34.9 | 66.0* | 24.8*
CC(C)C[C@@]12C(=O)N(c3cccc(F)c3)C(=O)N1[C@H](c1ccc(F)cc1)[C@@H]1C(=O)N(C3CCCCC3)C(=O)[C@@H]12 | 101.0 | 12.3 | 11.8* | -0.7 | 0.7 | -12.3 | 18.4 | 13.6*
CCCCC(CC)CNC(=O)CN1C(=O)NC2(CCc3ccccc32)C1=O (centres undefined) | 98.0 | / | -0.8 | -1.3 | -1.5 | / | / | /
Cc1cc(C)n(-c2nc(Nc3ccccc3)nc(-n3nc(C)cc3C)n2)n1 | 102.0 | / | -0.8 | 5.7 | -0.2 | / | / | /
Cc1ccc(Cn2c(SCC(=O)NCc3ccco3)nc3ccsc3c2=O)cc1 | 98.0 | 19.7 | 8.8* | 3.0 | -0.2 | -19.7 | 30.6* | 17.4*
CCC(=O)c1ccc(OCc2ccccc2)c(OC)c1 | 100.0 | -7.7 | 7.8* | 5.6 | 3.2 | 7.7 | 100.7* | 38.5*
Cc1ccccc1NC(=O)N1CCCC(c2nc(-c3ccc(C(C)C)cc3)no2)C1 (centres undefined) | 99.0 | -16.5 | 9.2* | -11.7 | -0.5 | 16.5 | 61.5* | 28.0*
Cn1c(NC(=S)Nc2ccccc2)nc2ccccc21 | 99.0 | 13.9 | 8.2* | 59.9* | 1.8 | -13.9 | 84.9* | 27.3*
CCOc1ccc(S(=O)(=O)N2CCOCC2)cc1NC(=O)C1CCC1 | 97.0 | 16.6 | -1.5 | 2.7 | -0.1 | -16.6 | / | /
N#C/C(=N\Nc1ccccc1)C(=N)N1CCOCC1 | 101.0 | -8.5 | 5.5 | 5.6 | 1.3 | 8.5 | / | /
CC(Sc1nncn1C)C(=O)Nc1ccc(S(N)(=O)=O)cc1 (centres undefined) | 93.0 | 2.0 | 1.4 | 3.9 | -0.3 | -2.0 | / | /
CCS(=O)(=O)N1Cc2ccccc2CC1C(=O)Nc1nc(C)cs1 (centres undefined) | 96.0 | 15.6 | 7.9* | 1.0 | 2.3 | -15.6 | 79.5* | 33.0*
COc1cccc(NC(=O)COC(=O)c2ccc3c(c2)OCO3)c1 | 98.0 | 47.2 | 2.4 | / | / | -47.2 | / | /
O=C(/C=C/c1ccco1)c1cccnc1 | 99.0 | 2.4 | -1.8 | 0.1 | -0.4 | -2.4 | / | /
CCn1c(=NC(=O)C2COc3ccccc3O2)sc2c(OC)ccc(OC)c21 (centres undefined) | 92.0 | -9.7 | 4.0 | 5.6 | 0.7 | 9.7 | / | /
N#CCn1cnc2sc(-c3ccccc3)cc2c1=O | 105.0 | -24.3 | 9.2* | 14.7 | 2.6 | 24.3 | 76.4* | 27.9*
c1cncc(Nc2nc(-c3ccncc3)cs2)c1 | 98.0 | -2.0 | 3.1 | 3.8 | 0.0 | 2.0 | / | /
COC(=O)CN1C(=O)C(C)=C(c2ccc(C)cc2)S1(=O)=O | 101.0 | -19.7 | 13.5* | -0.3 | -0.1 | 19.7 | 26.1* | 8.2*
CCC(CC)c1nnc(NC(=O)CN2C(=O)C3C4C=CC(C4)C3C2=O)s1 (centres undefined) | 96.0 | -5.1 | 9.9* | 1.7 | -0.3 | 5.1 | 14.1 | 7.0
Cc1ccc(NC(=O)c2ccc([N+](=O)[O-])o2)cc1C | 97.0 | -33.9 | 7.7* | 0.7 | 2.5 | 33.9 | 56.1* | 35.0*
